# From ChEMBL document CHEMBL1833906, “Design and evaluation of a novel fluorescent CB2 ligand as probe for receptor visualization in immune cells” (Bioorg Med Chem Lett, 2011)
# Activity calls are given as the source filed them. The calls are words filed in the database; no cut-off is given here.
# Key:
# [1] = target: Cannabinoid receptor 2 (Mus musculus) (UniProt P47936); test: Binding affinity to cannabinoid CB2 receptor in non transfected BALB/c mouse CD4+ T cells at 1 uM after 30 mins using PE-conjugated […] antibody staining by confocal microscopic analysis; type: cell-based; settings: T-cell
# Sequence of Cannabinoid receptor 2 (Mus musculus) (P47936 whole entry): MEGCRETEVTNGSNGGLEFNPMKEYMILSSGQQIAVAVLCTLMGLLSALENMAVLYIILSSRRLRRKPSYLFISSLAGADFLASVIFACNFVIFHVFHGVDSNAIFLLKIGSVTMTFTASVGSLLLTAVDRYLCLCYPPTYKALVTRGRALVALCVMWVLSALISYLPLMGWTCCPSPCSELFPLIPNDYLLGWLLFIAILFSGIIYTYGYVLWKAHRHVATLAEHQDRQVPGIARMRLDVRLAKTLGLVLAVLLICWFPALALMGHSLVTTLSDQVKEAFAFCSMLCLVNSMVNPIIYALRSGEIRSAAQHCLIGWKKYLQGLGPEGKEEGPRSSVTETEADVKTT
# In short: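 T cells were purified from peripheral lymph nodes of BALB/c mice and stained with PE-conjugated anti-CD4 antibody plus NBD-labelled probe at 0.1, 1.0 or 5 µM. Incubation on ice for 30 min is stated for the 5 µM condition. CD4+ cells were imaged by confocal microscopy (x40).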
# Cannabinoid receptor 2 = Cannabinoid receptor 2 (Homo sapiens, UniProt P34972); test: Displacement of [3H]-CP55940 from human recombinant cannabinoid CB2 receptor expressed in CHO-K1 cells; type: cell-based
# Sequence of Cannabinoid receptor 2 (P34972 whole entry): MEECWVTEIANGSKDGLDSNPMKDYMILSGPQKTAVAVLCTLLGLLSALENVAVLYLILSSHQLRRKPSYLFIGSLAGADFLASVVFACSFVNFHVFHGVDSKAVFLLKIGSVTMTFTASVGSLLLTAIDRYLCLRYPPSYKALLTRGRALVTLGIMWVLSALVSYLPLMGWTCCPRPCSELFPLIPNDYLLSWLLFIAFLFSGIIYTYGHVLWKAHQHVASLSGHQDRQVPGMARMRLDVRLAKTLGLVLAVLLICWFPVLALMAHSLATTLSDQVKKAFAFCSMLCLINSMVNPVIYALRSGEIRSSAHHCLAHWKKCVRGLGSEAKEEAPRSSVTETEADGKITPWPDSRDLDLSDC
# [2] = target: Cannabinoid receptor 2 (Mus musculus) (UniProt P47936); test: Binding affinity to cannabinoid CB2 receptor in non transfected BALB/c mouse CD4+ T cells at 0.1 uM after 30 mins using […] by confocal microscopic analysis; type: cell-based; settings: T-cell
# [3] = target: Cannabinoid receptor 2 (Mus musculus) (UniProt P47936); test: Binding affinity to cannabinoid CB2 receptor in non transfected BALB/c mouse CD4+ T cells at 5 uM after 30 mins […] by confocal microscopic analysis; type: cell-based; settings: T-cell
# [4] = target: T1, 5-hydroxytryptamine receptor 2C (Homo sapiens) (UniProt P28335); test: Displacement of [3H]-mesulergine from 5HT2C receptor at 10 uM
# T1 sequence (whole entry): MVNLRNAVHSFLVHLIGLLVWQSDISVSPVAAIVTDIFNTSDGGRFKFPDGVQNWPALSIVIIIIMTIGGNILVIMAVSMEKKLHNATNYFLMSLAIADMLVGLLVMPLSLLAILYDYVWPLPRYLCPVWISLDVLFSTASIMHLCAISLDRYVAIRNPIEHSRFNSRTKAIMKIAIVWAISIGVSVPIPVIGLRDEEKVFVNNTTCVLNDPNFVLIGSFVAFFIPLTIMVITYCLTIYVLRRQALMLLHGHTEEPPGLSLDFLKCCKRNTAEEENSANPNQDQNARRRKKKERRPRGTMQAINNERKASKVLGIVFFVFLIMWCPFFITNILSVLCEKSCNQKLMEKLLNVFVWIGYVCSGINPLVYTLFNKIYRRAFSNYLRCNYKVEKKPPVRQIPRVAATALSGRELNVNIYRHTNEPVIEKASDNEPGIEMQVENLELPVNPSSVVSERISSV
# In short: (§1)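 Single-point competitive radioligand binding screen at 10 µM test concentration, measured as % inhibition of radioligand binding. Radioligands: [3H]CP55940 for CB1, [3H]ketanserin for 5-HT2A, [3H]mesulergine for 5-HT2C. Run by the NIMH Psychoactive Drug Screening Program.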
# [5] = target: Cannabinoid receptor 2 (Mus musculus) (UniProt P47936); test: Binding affinity to cannabinoid CB2 receptor in non transfected BALB/c mouse CD4+ T cells after 30 mins […] by confocal microscopic analysis in presence of CB2 receptor agonist GW842166X; type: cell-based; settings: T-cell
# [6] = target: Cannabinoid receptor 2 (Mus musculus) (UniProt P47936); test: Binding affinity to cannabinoid CB2 receptor in mouse B lymphocytes at 5 uM after 30 mins using PE-conjugated anti-B220 antibody staining by flow cytometric analysis in presence of GW842166X; type: cell-based
# In short: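 Mouse lung mononuclear cells, prepared by collagenase digestion, were first preincubated on ice for 5 min with the CB2 agonist GW842166X at 100 µM. They were then stained with PE-conjugated anti-B220 antibody and NBD-labelled probe at 5 µM on ice for 30 min, and analysed by flow cytometry.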
# [7] = target: 5-hydroxytryptamine receptor 2A (Homo sapiens) (UniProt P28223); test: Displacement of [3H]-kentanserin from 5HT2A receptor at 10 uM; in short: as §1
# Sequence of 5-hydroxytryptamine receptor 2A (Homo sapiens) (P28223 whole entry): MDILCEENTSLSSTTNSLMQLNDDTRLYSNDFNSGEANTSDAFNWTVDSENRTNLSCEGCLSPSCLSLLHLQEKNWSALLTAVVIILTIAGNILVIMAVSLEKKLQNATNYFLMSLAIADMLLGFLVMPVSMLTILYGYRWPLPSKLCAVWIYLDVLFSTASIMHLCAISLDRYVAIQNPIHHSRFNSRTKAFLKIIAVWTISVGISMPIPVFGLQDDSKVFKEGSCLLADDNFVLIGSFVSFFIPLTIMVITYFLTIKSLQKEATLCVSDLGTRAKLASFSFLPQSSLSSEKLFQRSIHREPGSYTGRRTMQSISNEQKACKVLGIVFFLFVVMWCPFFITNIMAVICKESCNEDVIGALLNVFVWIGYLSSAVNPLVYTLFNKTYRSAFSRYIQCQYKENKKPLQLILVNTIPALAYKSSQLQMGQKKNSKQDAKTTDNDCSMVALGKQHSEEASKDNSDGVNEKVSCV
# [8] = target: Cannabinoid receptor 1 (Homo sapiens) (UniProt P21554); test: Displacement of [3H]-CP55940 from cannabinoid CB1 receptor at 10 uM; in short: as §1
# Sequence of Cannabinoid receptor 1 (Homo sapiens) (P21554 whole entry): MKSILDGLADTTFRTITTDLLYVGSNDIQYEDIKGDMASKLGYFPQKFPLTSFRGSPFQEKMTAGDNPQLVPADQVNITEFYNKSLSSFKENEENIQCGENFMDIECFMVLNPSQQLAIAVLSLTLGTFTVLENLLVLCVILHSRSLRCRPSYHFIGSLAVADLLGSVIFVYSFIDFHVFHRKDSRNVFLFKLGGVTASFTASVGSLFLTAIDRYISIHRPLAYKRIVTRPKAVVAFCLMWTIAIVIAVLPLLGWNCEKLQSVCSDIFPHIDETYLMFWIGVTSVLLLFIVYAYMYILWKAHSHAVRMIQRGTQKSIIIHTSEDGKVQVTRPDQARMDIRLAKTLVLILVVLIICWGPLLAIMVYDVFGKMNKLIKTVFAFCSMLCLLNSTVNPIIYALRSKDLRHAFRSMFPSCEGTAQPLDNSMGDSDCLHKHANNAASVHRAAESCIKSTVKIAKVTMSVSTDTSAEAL
# [9] = target: Cannabinoid receptor 2 (Mus musculus) (UniProt P47936); test: Binding affinity to cannabinoid CB2 receptor in mouse B lymphocytes at 5 uM after 30 mins using PE-conjugated anti-B220 antibody staining by flow cytometric analysis; type: cell-based
# In short: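 Lung mononuclear cells from mice were prepared by collagenase digestion of lung tissue. They were stained with PE-conjugated anti-B220 antibody and NBD-labelled probe at 5 µM on ice for 30 min, then analysed by flow cytometry.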
smiles,measurement,setting,value
CCCCCN1C(=O)/C(=N\NC(=O)CN(C)c2ccc([N+](=O)[O-])c3nonc23)c2ccc(OC)cc21,Activity,[1],inactive
same,Ki,Cannabinoid receptor 2,387 nM
same,Activity,[2],inactive
same,Activity,[3],Active
same,inhibition,[4],< 40%
same,Activity,[5],inactive
same,Activity,[6],inactive
same,inhibition,[7],< 40%
same,inhibition,[8],< 40%
same,Activity,[9],Active
